In general, inhibition refers to the percentage by which the read-out fell short of the control.

Where only a bound is given, the exact number is not on record here.

Assay [1] addresses Hepatocyte growth factor receptor (Homo sapiens) (UniProt P08581). Description: Inhibition of MET at 1 uM. An outline of the steps: (§1)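 Single-concentration screen on the Ambit KINOMEscan platform, run against a panel of 250–400 kinases. Per-kinase inhibition was also summarized as S(90), the fraction of kinases inhibited by more than 90%.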
Assay [2] addresses Misshapen-like kinase 1 (Homo sapiens) (UniProt Q8N4C8). The experiment in a line: Inhibition of MINK at 1 uM.
The target in assay [3] is Myosin light chain kinase, smooth muscle (Homo sapiens) (UniProt Q15746). Description: Inhibition of MLCK at 1 uM.
The target of assay [4] is Serine/threonine-protein kinase 38 (Homo sapiens) (UniProt Q15208). Description: Inhibition of NDR1 at 1 uM.
The target of assay [5] is Phosphatidylinositol 4-phosphate 5-kinase type-1 alpha (Homo sapiens) (UniProt Q99755). The experiment in a line: Inhibition of PIP5K1A at 1 uM.
Sequence of Phosphatidylinositol 4-phosphate 5-kinase type-1 alpha (Homo sapiens) (Q99755 whole entry): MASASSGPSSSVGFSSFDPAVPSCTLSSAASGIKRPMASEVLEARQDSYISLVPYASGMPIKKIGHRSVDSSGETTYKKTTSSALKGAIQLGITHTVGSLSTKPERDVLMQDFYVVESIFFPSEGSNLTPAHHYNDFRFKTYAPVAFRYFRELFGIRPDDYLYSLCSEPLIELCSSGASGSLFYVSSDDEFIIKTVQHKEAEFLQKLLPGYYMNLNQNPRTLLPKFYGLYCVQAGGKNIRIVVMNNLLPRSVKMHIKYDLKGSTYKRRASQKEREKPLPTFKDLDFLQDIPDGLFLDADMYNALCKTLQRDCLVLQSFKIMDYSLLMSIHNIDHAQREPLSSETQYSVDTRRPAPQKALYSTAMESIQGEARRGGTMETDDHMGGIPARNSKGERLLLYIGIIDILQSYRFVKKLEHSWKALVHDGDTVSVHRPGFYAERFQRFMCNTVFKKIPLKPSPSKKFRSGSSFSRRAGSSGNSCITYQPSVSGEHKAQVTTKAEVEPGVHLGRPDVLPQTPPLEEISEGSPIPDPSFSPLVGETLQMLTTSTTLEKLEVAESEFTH
The target of assay [6] is Serine/threonine-protein kinase PLK2 (Homo sapiens) (UniProt Q9NYY3). The experiment in a line: Inhibition of PLK2 at 1 uM.
Assay [7] has as its target T1, Receptor-interacting serine/threonine-protein kinase 4 (Homo sapiens) (UniProt P57078).
T1 sequence (whole entry): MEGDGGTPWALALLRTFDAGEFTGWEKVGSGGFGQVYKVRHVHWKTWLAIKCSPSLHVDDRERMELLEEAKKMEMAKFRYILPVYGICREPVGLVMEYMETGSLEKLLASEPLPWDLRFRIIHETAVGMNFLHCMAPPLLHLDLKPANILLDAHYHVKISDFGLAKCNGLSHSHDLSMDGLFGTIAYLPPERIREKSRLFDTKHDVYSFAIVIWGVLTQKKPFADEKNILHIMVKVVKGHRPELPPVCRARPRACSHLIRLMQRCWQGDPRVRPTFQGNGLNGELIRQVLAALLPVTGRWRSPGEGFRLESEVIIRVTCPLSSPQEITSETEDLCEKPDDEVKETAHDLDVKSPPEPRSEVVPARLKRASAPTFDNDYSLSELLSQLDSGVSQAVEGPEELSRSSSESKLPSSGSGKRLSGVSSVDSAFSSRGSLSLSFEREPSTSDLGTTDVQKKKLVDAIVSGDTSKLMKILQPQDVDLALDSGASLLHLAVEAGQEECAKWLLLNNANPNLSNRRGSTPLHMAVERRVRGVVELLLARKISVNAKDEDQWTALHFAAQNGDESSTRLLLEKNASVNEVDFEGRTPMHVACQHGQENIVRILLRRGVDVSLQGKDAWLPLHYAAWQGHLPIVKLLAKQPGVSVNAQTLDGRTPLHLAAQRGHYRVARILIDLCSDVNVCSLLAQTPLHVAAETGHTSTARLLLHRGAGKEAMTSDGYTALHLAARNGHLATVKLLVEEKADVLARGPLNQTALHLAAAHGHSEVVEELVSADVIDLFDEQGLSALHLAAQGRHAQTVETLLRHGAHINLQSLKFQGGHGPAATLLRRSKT
Description: Inhibition of RIPK4 at 1 uM.

The target in assay [8] is STE20-like serine/threonine-protein kinase (Homo sapiens) (UniProt Q9H2G2). Description: Inhibition of SLK at 1 uM.
Sequence of STE20-like serine/threonine-protein kinase (Homo sapiens) (Q9H2G2 whole entry, looked up): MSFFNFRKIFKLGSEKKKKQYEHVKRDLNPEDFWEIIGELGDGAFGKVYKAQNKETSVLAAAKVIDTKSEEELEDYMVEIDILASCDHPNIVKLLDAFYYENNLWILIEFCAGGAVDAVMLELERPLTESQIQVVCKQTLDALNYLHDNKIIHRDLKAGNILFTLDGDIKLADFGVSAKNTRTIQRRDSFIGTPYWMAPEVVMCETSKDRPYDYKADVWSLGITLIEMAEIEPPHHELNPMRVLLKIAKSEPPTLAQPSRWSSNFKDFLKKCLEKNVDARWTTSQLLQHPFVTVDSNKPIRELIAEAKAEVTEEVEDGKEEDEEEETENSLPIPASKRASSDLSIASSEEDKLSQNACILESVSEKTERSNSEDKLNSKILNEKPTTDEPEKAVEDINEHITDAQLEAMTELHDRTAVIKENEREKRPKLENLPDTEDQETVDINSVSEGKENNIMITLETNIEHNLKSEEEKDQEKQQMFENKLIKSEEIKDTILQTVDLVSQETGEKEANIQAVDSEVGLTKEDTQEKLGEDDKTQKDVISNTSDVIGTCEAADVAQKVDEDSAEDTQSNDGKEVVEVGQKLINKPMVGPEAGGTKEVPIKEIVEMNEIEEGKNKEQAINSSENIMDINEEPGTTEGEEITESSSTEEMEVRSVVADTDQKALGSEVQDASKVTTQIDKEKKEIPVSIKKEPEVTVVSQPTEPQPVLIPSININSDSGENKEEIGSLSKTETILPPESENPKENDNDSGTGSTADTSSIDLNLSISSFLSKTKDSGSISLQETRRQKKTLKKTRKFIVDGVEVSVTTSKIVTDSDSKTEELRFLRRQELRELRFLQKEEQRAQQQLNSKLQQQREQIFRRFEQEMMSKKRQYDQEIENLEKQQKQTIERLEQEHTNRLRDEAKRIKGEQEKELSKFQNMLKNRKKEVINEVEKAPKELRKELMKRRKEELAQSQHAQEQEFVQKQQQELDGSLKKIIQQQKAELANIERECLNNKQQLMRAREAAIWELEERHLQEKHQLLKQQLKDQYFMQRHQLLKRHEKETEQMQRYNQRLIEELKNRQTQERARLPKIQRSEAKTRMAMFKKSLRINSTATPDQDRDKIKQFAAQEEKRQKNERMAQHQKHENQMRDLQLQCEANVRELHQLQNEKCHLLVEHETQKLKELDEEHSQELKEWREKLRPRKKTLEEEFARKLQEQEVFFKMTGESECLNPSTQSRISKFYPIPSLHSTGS
Assay [9] concerns the target BDNF/NT-3 growth factors receptor (Homo sapiens) (UniProt Q16620). Description: Inhibition of TRKB at 1 uM. An outline of the steps:
as §1

Assay [10] concerns the target Activin receptor type-1-like (Homo sapiens) (UniProt P37023). The experiment in a line: Inhibition of ACVRL1 at 1 uM. An outline of the steps:
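Ambit KINOMEscan screen at a single concentration across a 250–400 kinase panel, recorded as percent inhibition. Selectivity was expressed as S(90), the fraction of kinases inhibited >90%.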

In assay [11] the target is Citron Rho-interacting kinase (Homo sapiens) (UniProt O14578). Description: Inhibition of CIT at 1 uM.
Sequence of Citron Rho-interacting kinase (Homo sapiens) (O14578 whole entry): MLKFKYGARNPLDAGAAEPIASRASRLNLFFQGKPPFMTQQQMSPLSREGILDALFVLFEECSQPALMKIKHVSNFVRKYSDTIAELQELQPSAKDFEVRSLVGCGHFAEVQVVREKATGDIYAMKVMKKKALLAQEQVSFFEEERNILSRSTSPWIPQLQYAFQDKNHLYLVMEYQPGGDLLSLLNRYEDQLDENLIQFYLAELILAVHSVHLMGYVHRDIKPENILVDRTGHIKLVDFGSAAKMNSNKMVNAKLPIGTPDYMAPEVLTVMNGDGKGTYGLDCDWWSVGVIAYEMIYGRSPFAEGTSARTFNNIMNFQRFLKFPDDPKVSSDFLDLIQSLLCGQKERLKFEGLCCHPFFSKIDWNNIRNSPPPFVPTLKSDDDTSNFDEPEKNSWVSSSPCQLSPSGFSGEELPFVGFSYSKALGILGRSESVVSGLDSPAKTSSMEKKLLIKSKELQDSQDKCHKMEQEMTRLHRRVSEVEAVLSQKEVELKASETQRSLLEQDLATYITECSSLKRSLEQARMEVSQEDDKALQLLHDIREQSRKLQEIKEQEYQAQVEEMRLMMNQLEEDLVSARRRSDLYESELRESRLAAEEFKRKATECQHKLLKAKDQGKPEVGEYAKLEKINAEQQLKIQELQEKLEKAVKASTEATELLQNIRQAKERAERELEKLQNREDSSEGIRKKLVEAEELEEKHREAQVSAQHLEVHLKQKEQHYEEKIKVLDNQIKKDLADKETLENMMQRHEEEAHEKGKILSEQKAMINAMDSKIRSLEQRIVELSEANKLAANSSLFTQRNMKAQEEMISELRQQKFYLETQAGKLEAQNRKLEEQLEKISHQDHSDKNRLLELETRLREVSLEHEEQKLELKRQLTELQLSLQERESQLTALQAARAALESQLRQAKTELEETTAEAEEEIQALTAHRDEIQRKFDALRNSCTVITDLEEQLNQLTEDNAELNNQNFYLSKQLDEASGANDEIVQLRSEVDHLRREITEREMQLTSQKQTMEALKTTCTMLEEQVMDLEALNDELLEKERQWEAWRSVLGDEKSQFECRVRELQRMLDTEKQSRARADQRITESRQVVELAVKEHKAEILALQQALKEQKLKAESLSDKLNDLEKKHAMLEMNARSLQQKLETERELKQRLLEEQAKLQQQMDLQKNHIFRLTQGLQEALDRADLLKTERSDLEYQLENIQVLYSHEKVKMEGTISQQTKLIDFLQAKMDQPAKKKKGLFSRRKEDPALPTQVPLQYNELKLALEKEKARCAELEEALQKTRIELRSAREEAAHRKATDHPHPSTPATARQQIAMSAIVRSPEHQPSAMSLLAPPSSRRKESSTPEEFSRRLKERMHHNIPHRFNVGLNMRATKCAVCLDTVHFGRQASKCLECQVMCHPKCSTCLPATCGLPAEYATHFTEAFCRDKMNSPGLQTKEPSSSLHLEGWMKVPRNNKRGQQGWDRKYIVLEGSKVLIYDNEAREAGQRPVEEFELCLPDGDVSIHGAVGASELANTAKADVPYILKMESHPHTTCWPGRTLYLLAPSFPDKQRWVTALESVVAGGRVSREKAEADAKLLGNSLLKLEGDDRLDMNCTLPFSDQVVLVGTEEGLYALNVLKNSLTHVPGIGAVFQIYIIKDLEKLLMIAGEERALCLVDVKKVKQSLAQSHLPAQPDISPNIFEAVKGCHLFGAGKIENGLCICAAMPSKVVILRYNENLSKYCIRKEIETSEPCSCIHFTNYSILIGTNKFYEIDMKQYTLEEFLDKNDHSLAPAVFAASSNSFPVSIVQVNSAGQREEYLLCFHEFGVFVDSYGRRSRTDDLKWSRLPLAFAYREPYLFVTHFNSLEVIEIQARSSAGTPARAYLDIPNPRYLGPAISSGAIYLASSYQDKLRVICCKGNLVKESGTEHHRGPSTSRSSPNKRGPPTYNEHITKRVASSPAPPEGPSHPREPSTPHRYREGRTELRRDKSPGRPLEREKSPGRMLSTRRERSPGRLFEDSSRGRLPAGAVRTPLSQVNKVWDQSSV
In assay [12] the target is Dual specificity tyrosine-phosphorylation-regulated kinase 1B (Homo sapiens) (UniProt Q9Y463). Description: Inhibition of DYRK1B at 1 uM.
The subject of assay [13] is Epidermal growth factor receptor (Homo sapiens), P00533 [L861Q]. The experiment in a line: Inhibition of EGFR L861Q mutant at 1 uM. The format is protein assay. An outline of the steps: (§2)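 Single-concentration screen using Ambit Bioscience KINOMEscan technology across a panel of 250–400 kinases. Per-kinase inhibition from this screen was summarized as S(90), the fraction of kinases inhibited by more than 90%.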

Assay [14] concerns the target T2, Ephrin type-B receptor 3 (Homo sapiens) (UniProt P54753).
T2 sequence (whole entry): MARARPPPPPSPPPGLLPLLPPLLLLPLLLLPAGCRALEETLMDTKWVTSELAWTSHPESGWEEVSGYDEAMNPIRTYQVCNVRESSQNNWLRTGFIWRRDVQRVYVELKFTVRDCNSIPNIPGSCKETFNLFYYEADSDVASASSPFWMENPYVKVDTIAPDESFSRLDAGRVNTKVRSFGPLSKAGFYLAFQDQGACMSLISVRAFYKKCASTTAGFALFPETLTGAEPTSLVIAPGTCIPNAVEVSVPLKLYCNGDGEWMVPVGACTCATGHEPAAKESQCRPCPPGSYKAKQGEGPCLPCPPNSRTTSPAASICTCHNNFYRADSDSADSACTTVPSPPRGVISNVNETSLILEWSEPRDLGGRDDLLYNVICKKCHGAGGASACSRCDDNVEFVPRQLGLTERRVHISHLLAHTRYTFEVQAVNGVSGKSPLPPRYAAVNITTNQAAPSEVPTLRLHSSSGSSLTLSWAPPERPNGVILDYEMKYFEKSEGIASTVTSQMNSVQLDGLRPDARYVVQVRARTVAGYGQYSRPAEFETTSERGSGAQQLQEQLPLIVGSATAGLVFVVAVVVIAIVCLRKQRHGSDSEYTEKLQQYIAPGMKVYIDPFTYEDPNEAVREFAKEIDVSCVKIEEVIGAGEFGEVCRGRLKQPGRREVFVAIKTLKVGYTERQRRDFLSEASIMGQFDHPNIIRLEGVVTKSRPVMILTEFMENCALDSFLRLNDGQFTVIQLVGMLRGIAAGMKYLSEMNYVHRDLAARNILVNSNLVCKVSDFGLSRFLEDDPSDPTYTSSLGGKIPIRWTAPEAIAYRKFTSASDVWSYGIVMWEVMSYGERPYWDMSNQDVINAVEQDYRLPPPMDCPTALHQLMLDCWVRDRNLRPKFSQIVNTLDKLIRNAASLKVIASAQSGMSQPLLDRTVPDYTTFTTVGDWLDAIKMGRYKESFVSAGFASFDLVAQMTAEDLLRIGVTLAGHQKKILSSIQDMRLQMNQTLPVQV
Description: Inhibition of EPHB3 at 1 uM. The essentials: as §2

Assay [15] has as its target Mitogen-activated protein kinase 7 (Homo sapiens) (UniProt Q13164). The experiment in a line: Inhibition of ERK5 at 1 uM.
Assay [16] deals with Focal adhesion kinase 1 (Homo sapiens) (UniProt Q05397). Description: Inhibition of FAK at 1 uM. An outline of the steps:
as §2

Sequence of Misshapen-like kinase 1 (Homo sapiens) (Q8N4C8 whole entry, looked up): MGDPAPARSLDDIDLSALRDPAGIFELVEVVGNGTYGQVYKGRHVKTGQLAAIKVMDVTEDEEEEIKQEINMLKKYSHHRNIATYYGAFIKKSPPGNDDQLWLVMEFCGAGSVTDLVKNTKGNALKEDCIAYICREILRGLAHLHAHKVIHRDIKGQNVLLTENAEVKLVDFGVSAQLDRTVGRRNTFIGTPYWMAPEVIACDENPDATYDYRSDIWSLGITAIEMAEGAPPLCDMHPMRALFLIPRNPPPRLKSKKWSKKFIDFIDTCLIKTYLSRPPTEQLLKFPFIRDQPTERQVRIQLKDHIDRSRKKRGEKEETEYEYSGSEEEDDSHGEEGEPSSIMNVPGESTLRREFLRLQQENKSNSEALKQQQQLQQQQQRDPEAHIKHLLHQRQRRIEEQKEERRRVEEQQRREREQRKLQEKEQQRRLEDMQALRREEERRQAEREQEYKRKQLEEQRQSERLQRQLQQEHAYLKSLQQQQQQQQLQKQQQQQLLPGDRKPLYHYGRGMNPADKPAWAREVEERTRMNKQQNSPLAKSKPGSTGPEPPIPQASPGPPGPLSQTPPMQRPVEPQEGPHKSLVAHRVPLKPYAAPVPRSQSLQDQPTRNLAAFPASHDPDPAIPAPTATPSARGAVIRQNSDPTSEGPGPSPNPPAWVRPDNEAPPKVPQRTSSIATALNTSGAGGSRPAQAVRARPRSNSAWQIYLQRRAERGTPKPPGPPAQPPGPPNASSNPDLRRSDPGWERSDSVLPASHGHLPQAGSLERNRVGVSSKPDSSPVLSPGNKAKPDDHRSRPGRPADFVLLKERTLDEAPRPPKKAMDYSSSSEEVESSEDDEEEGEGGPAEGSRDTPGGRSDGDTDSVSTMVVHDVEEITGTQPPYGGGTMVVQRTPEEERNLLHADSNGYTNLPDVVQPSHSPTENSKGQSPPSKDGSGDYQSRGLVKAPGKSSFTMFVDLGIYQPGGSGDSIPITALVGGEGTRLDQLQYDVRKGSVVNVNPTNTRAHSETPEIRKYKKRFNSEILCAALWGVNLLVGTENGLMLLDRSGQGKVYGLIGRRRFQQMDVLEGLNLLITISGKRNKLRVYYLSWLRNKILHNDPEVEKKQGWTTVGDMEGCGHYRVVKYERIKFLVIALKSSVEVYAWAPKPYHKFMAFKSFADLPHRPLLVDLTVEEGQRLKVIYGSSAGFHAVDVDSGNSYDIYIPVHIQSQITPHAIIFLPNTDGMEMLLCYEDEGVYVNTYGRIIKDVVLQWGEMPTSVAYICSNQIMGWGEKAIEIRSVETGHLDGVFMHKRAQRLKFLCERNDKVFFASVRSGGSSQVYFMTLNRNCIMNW

For the compound `FC(F)(F)c1ccc(Cl)cc1CN1CCNc2ncc(-c3ccnc(N4CCNCC4)c3)cc21`, the inhibition is 94% in assay [1]; less than 50% in assay [2]; less than 50% in assay [3]; less than 50% in [4]; less than 50% in assay [5]; less than 50% in assay [6]. Also, the inhibition in assay [7] is less than 50%; in assay [8] it was less than 50%; in assay [9] it was 79%; in assay [10], less than 50%; in assay [11], less than 50%; in assay [12], less than 50%. For the same compound, the inhibition in assay [13] was less than 50%; in assay [14] it was less than 50%; in assay [15], less than 50%; in [16], 100%.
For the compound `CN1CCN(c2ccc(-c3cnc4c(c3)N(Cc3cc(Cl)ccc3Cl)CCN4)cn2)CC1`, the inhibition was 67% in assay [1]; less than 50% in assay [2]; less than 50% in assay [3]; less than 50% in assay [4]; less than 50% in assay [5]; less than 50% in assay [6]. Also, the inhibition in assay [7] is less than 50%; in assay [8], less than 50%; in assay [9], 72%; in [10] it was less than 50%; in [11], less than 50%; in assay [12] it was less than 50%. The inhibition is less than 50% in assay [13], less than 50% in assay [14], less than 50% in [15] and 94% in assay [16].
In the case of `COC1CCN(C(=O)c2ccc(-c3cnc4c(c3)N(Cc3cc(Cl)ccc3C(F)(F)F)CCN4)cc2)CC1`, the inhibition in assay [1] was 76.6%; in assay [5], less than 50%; in [8] it was less than 50%; in [9], less than 50%; in assay [10], less than 50%; in assay [13], less than 50%. Moreover, the inhibition was less than 50% in [14] and 94% in [16].
Turning to `O=C(c1ccc(-c2cnc3c(c2)N(Cc2cc(Cl)ccc2C(F)(F)F)CCN3)cc1)N1CCCCC1`, the inhibition is 66% in assay [1]; less than 50% in [5]; less than 50% in [8]; less than 50% in [9]; less than 50% in assay [10]; less than 50% in assay [13]. For the same compound, the inhibition in assay [14] is less than 50%; in [16] it was 84.4%.
As for `O=C(O)c1ccc(-c2cnc3c(c2)N(Cc2cc(Cl)ccc2C(F)(F)F)CCN3)cc1`, the inhibition in assay [1] was less than 50%; in assay [5], less than 50%; in assay [8], less than 50%; in [9], 65%; in assay [10] it was less than 50%; in assay [13] it was less than 50%. The same compound showed an inhibition in assay [14] of less than 50%.
With `CN1CCN(c2ccc(-c3cnc4c(c3)N(Cc3cc(F)ccc3F)CCN4)cn2)CC1`, the inhibition in assay [1], in assay [2], in assay [3], in assay [4], in assay [5] and in assay [6] was less than 50% each time. Also, the inhibition in assay [7] is less than 50%; in assay [8] it was less than 50%; in assay [9], 58%; in [10], less than 50%; in [11], less than 50%; in [12] it was less than 50%. Also, the inhibition was less than 50% in assay [13], less than 50% in assay [14], less than 50% in assay [15] and 67.2% in assay [16].
Take `O=C(c1ccc(-c2cnc3c(c2)N(Cc2cc(Cl)ccc2C(F)(F)F)CCN3)cc1)N1CCC(N2CCCC2)CC1`: the inhibition in assay [1] is 90.3%; in assay [5], less than 50%; in assay [8], less than 50%; in assay [9], 73.6%; in assay [10] it was less than 50%; in [13], less than 50%. Further, the inhibition in [14] was less than 50%; in assay [16] it was 98.9%.
Regarding `CN1CCN(c2ccc(-c3cnc4c(c3)N(Cc3c(F)ccc(F)c3Cl)CCN4)cn2)CC1`, the inhibition is 94% in [1]; 96% in [2]; less than 50% in [3]; less than 50% in [4]; less than 50% in assay [5]; less than 50% in assay [6]. For the same compound, the inhibition in assay [7] is less than 50%; in assay [8], less than 50%; in assay [9], 72%; in assay [10], less than 50%; in assay [11] it was less than 50%; in [12], less than 50%. Also, the inhibition in assay [13] is less than 50%; in assay [14] it was less than 50%; in assay [15], less than 50%; in [16] it was 83%.
As to `CC(=O)N1CCN(c2cc(-c3cnc4c(c3)N(Cc3cc(Cl)ccc3C(F)(F)F)CCN4)ccn2)CC1`, the inhibition is 86% in assay [1]; less than 50% in [2]; less than 50% in [3]; less than 50% in assay [4]; less than 50% in [5]; 82% in [6]. Also, the inhibition was less than 50% in assay [7]; less than 50% in assay [8]; 76% in assay [9]; less than 50% in assay [10]; less than 50% in [11]; less than 50% in assay [12]. The inhibition in assay [13] was less than 50%; in assay [14], less than 50%; in assay [15], less than 50%; in assay [16] it was 100%.

For the origin of these results see ChEMBL document CHEMBL1165965, “Synthesis and structure-activity relationships of 1,2,3,4-tetrahydropyrido[2,3-b]pyrazines as potent and selective inhibitors of the anaplastic lymphoma kinase” (Bioorg Med Chem, 2010).
